Laboratory results published in ChEMBL document CHEMBL3414514, “Synthesis and pharmacological evaluation of novel bisindole derivatives bearing oximes moiety: identification of novel proapoptotic agents” (Eur J Med Chem, 2015).

What was measured:
[1] = system: MGC-803; assay: Cytotoxicity against human MGC803 cells after 2 days by MTT assay; format: functional, cell-based; conditions: MGC-803, 48 h
Procedure, shortened: (§1)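 Cells grown in medium with 10% heat-inactivated FBS at 37 C under 5% CO2. Compounds dissolved in medium with 1% DMSO; controls received 1% DMSO. After 2 days, MTT (10 mg/mL) added for 4 h, formazan dissolved in DMSO and absorbance read at 570/630 nm. Survival taken relative to negative control; IC50 by Bliss method (n = 5), at least three independent experiments.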

[2] = system: A549; assay: Cytotoxicity against human A549 cells after 2 days by MTT assay; format: functional, cell-based; conditions: A549, 48 h; procedure, shortened: as §1
[3] = system: HepG2; assay: Cytotoxicity against human HepG2 cells after 2 days by MTT assay; format: functional, cell-based; conditions: HepG2, 48 h; procedure, shortened: as §1
[4] = system: NCI-H460; assay: Cytotoxicity against human NCI-H460 cells after 2 days by MTT assay; format: functional, cell-based; conditions: NCI-H460, 48 h; procedure, shortened: as §1
[5] = Cytotoxicity against human SKOV3 cells after 2 days by MTT assay; format: functional, cell-based; conditions: SK-OV-3, 48 h; procedure, shortened: as §1
[6] = Cytotoxicity against human T24 cells after 2 days by MTT assay; format: functional, cell-based; conditions: T-24, 48 h; procedure, shortened: as §1
[7] = Cytotoxicity against human SPCA2 cells after 2 days by MTT assay; format: functional, cell-based; conditions: SPCA2, 48 h; procedure, shortened: as §1
[8] = system: HUVEC; assay: Cytotoxicity against human HUVEC cells after 2 days by MTT assay; format: cell-based; conditions: 48 h; procedure, shortened: as §1

Compound	IC50 [1]	IC50 [2]	IC50 [3]	IC50 [4]	IC50 [5]	IC50 [6]	IC50 [7]	IC50 [8]
Cc1cccc2c1N=C(c1c[nH]c3c(C)cccc13)/C2=N/OCc1cccc(Cl)c1	26.4 µM	31.9 µM	22.8 µM	23.1 µM	26.5 µM	17.6 µM	18.2 µM	> 100 µM
Cc1cccc2c1N=C(c1c[nH]c3c(C)cccc13)/C2=N/O	16.9 µM	17.5 µM	15.6 µM	31.4 µM	48 µM	23.5 µM	24.3 µM	> 100 µM
N#Cc1ccc2c(c1)/C(=N\OCc1ccccc1)C(c1c[nH]c3ccc(C#N)cc13)=N2	15.5 µM	14.2 µM	25.1 µM	14.5 µM	16.6 µM	18.6 µM	19.3 µM	> 100 µM
O/N=C1/C(c2c[nH]c3ccccc23)=Nc2ccccc21	20.6 µM	21.8 µM	20.4 µM	22.5 µM	15.9 µM	27.4 µM	20.4 µM	> 100 µM
O=[N+]([O-])c1ccc2c(c1)/C(=N\O)C(c1c[nH]c3ccc([N+](=O)[O-])cc13)=N2	10.8 µM	10.4 µM	8.25 µM	11.5 µM	10.7 µM	13.2 µM	11.2 µM	> 100 µM
N#Cc1ccc2c(c1)/C(=N\O)C(c1c[nH]c3ccc(C#N)cc13)=N2	18.4 µM	14.9 µM	30.1 µM	14.3 µM	25.9 µM	28.4 µM	19.2 µM	> 100 µM
Cc1ccc(CO/N=C2/C(c3c[nH]c4ccc(F)cc34)=Nc3ccc(F)cc32)cc1	20.8 µM	13.6 µM	19.6 µM	12 µM	11.3 µM	20 µM	11 µM	> 100 µM
FC(F)(F)c1ccc(CO/N=C2/C(c3c[nH]c4ccccc34)=Nc3ccccc32)cc1	30.6 µM	21.9 µM	22.3 µM	24.1 µM	24.2 µM	18.9 µM	21.2 µM	> 100 µM
Cc1cccc2c1N=C(c1c[nH]c3c(C)cccc13)/C2=N/OCc1cccc(F)c1	31.9 µM	23.3 µM	34.1 µM	16.8 µM	17.3 µM	21.2 µM	20.4 µM	> 100 µM
Fc1ccc2c(c1)/C(=N\OCc1ccccc1)C(c1c[nH]c3ccc(F)cc13)=N2	21.3 µM	10.5 µM	17.3 µM	12 µM	12.3 µM	12.5 µM	13.3 µM	> 100 µM
c1ccc(CO/N=C2/C(c3c[nH]c4ccccc34)=Nc3ccccc32)cc1	15.4 µM	19.3 µM	19.5 µM	22 µM	16.9 µM	12.2 µM	21.4 µM	> 100 µM
c1ccc2c(c1)N=C(c1c[nH]c3ccccc13)/C2=N/OCC1CC1	29.9 µM	36.7 µM	32.1 µM	40.9 µM	32.3 µM	35.4 µM	33.8 µM	> 100 µM
N#Cc1cccc2c1/C(=N\O)C(c1c[nH]c3cccc(C#N)c13)=N2	35.4 µM	33.6 µM	40.5 µM	18.8 µM	30.6 µM	19.4 µM	30.9 µM	> 100 µM
Cc1ccc2c(c1)/C(=N\O)C(c1c[nH]c3ccc(C)cc13)=N2	9.47 µM	11.2 µM	10.7 µM	18.3 µM	11.1 µM	8.78 µM	19.6 µM	> 100 µM
COC(=O)c1ccc2c(c1)/C(=N\O)C(c1c[nH]c3ccc(C(=O)OC)cc13)=N2	22.4 µM	20.5 µM	15.3 µM	14 µM	15.6 µM	11.5 µM	14.9 µM	> 100 µM
Cc1ccc(CO/N=C2/C(c3c[nH]c4ccc(Br)cc34)=Nc3ccc(Br)cc32)cc1	31.2 µM	13.3 µM	20.4 µM	10.6 µM	7.22 µM	21.4 µM	15.1 µM	> 100 µM
Cc1cccc2c1/C(=N\O)C(c1c[nH]c3cccc(C)c13)=N2	25 µM	44.9 µM	21.3 µM	24.2 µM	27 µM	15 µM	42.2 µM	> 100 µM

Compound	IC50 [1]	IC50 [2]	IC50 [3]	IC50 [4]	IC50 [5]	IC50 [6]	IC50 [7]	IC50 [8]
C=CCO/N=C1/C(c2c[nH]c3ccccc23)=Nc2ccccc21	24.3 µM	30.9 µM	31.3 µM	24.5 µM	26.7 µM	32.1 µM	26.9 µM	> 100 µM
O/N=C1/C(c2c[nH]c3ccc(Br)cc23)=Nc2ccc(Br)cc21	13.2 µM	16.2 µM	14.3 µM	18.9 µM	19.2 µM	12.5 µM	11.6 µM	> 100 µM
Fc1ccc2c(c1)N=C(c1c[nH]c3cc(F)ccc13)/C2=N/OCc1ccccc1	21.9 µM	15.7 µM	24.1 µM	19.4 µM	15.6 µM	13.3 µM	20.2 µM	> 100 µM
O/N=C1/C(c2c[nH]c3ccc(F)cc23)=Nc2ccc(F)cc21	12.3 µM	11.9 µM	9.31 µM	12.8 µM	9.89 µM	10.1 µM	13.7 µM	> 100 µM
COc1ccc2c(c1)/C(=N\OCc1ccc(F)cc1Cl)C(c1c[nH]c3ccc(OC)cc13)=N2	16.1 µM	19.1 µM	24.1 µM	13 µM	12.2 µM	12.4 µM	11.1 µM	> 100 µM
CCCCO/N=C1/C(c2c[nH]c3ccccc23)=Nc2ccccc21	23.3 µM	37 µM	33.6 µM	42.2 µM	46 µM	35.2 µM	29.2 µM	> 100 µM
Nc1ccc2c(c1)/C(=N\O)C(c1c[nH]c3ccc(N)cc13)=N2	13.2 µM	14.8 µM	18.5 µM	20.2 µM	17.5 µM	9.38 µM	16.7 µM	> 100 µM
CC(=O)Nc1ccc2c(c1)/C(=N\O)C(c1c[nH]c3ccc(NC(C)=O)cc13)=N2	17.9 µM	21.9 µM	28.2 µM	30.2 µM	21.2 µM	16.8 µM	27.8 µM	> 100 µM
O/N=C1/C(c2c[nH]c3ccc(OCc4ccccc4)cc23)=Nc2ccc(OCc3ccccc3)cc21	14.5 µM	19.5 µM	19 µM	16.6 µM	17.6 µM	11.8 µM	12 µM	> 100 µM
O/N=C1/C(c2c[nH]c3cc(F)ccc23)=Nc2cc(F)ccc21	22.1 µM	21.3 µM	13.8 µM	22.2 µM	16.4 µM	11.7 µM	10 µM	> 100 µM
FC(F)(F)c1ccc(CO/N=C2/C(c3c[nH]c4ccc(Br)cc34)=Nc3ccc(Br)cc32)cc1	11.1 µM	8.45 µM	11.1 µM	11.2 µM	10.2 µM	9.88 µM	12.4 µM	> 100 µM
Fc1ccc(CO/N=C2/C(c3c[nH]c4ccccc34)=Nc3ccccc32)c(Cl)c1	18.5 µM	21.4 µM	25.4 µM	21.9 µM	37.6 µM	20 µM	19.5 µM	> 100 µM
O=c1[nH]cc(F)c(=O)[nH]1 [FLUOROURACIL]		38.2 µM	32 µM	46.1 µM	27.3 µM	40.6 µM	44.1 µM	
Fc1ccc(CO/N=C2/C(c3c[nH]c4ccccc34)=Nc3ccccc32)cc1	33 µM	27 µM	35.5 µM	20.7 µM	29 µM	23.1 µM	25.9 µM	> 100 µM
COC(=O)c1ccc2c(c1)N=C(c1c[nH]c3cc(C(=O)OC)ccc13)/C2=N/O	29.8 µM	25.9 µM	20.8 µM	20.8 µM	26.8 µM	14.3 µM	27.2 µM	> 100 µM
Clc1cccc(CO/N=C2/C(c3c[nH]c4ccc(Br)cc34)=Nc3ccc(Br)cc32)c1	7.6 µM	12.9 µM	13.3 µM	14.6 µM	14.1 µM	9.34 µM	13.5 µM	> 100 µM
Cc1ccc(CO/N=C2/C(c3c[nH]c4ccccc34)=Nc3ccccc32)cc1	22.8 µM	22.4 µM	19.1 µM	29.8 µM	32.4 µM	23.5 µM	25.4 µM	> 100 µM
